Reference: ChEMBL document CHEMBL4043244, “Diverse amide analogs of sulindac for cancer treatment and prevention” (Bioorg Med Chem Lett, 2017)

How the values were obtained:
Format in all cases: functional
MDA-MB-231 = assay: Growth inhibition of human MDA-MB-231 cells after 72 hrs by CellTiter-Glo reagent based assay; conditions: MDA-MB-231, 72 h
How it was run: (§1)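 Cancer cell lines (PC3 prostate, HT29 colorectal carcinoma, MDA-MB-231 breast) were screened by quantitative high-throughput screening in whole cells, and CC50 values were derived.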

PC-3 = assay: Growth inhibition of human PC3 cells after 72 hrs by CellTiter-Glo reagent based assay; conditions: PC-3, 72 h; how it was run: as §1
HT-29 = assay: Growth inhibition of human HT-29 cells after 72 hrs by CellTiter-Glo reagent based assay; conditions: HT-29, 72 h; how it was run: as §1

**Q.** `CC1=C(CC(=O)N(CCCNC(C)C)C(C)C)c2cc(F)ccc2/C1=C\c1ccc([S+](C)[O-])cc1` (configuration not stated) was tested. Which CC50 (MDA-MB-231) did it give?
**A.** > 50 µM

**Q.** And the CC50 (PC-3)?
**A.** 48.3 µM

**Q.** And the CC50 (HT-29)?
**A.** 16.3 µM

**Q.** `COC(=O)[C@H](C)NC(=O)CC1=C(C)/C(=C/c2ccc(SC)cc2)c2ccc(F)cc21` was tested. Which CC50 (MDA-MB-231) did it give?
**A.** 38.9 µM

**Q.** And the CC50 (PC-3)?
**A.** > 50 µM

**Q.** And the CC50 (HT-29)?
**A.** 23.9 µM

**Q.** With `COc1cc(/C=C2/C(C)=C(CC(=O)NCCN(C)C)c3cc(F)ccc32)cc(OC)c1OC` as the compound, how does the CC50 (MDA-MB-231) read?
**A.** 15.1 µM

**Q.** And the CC50 (PC-3)?
**A.** 18.3 µM

**Q.** And the CC50 (HT-29)?
**A.** 6.22 µM

**Q.** `CCN1CCC[C@H]1CNC(=O)CC1=C(C)/C(=C/c2ccc([S+](C)[O-])cc2)c2ccc(F)cc21` (some centres not stated) was tested. Which CC50 (MDA-MB-231) did it give?
**A.** > 50 µM

**Q.** What about the CC50 (PC-3) of the same compound?
**A.** > 50 µM

**Q.** And the CC50 (HT-29)?
**A.** 19 µM

**Q.** Which CC50 (MDA-MB-231) does the source give for `CC1=C(CC(=O)N(C)CCN(C)S(=O)(=O)c2ccccc2)c2cc(F)ccc2/C1=C\c1ccc([S+](C)[O-])cc1` (configuration not stated) here?
**A.** 12.2 µM

**Q.** What about the CC50 (PC-3) of the same compound?
**A.** 8.2 µM

**Q.** And the CC50 (HT-29)?
**A.** 6.09 µM

**Q.** What does the source list for `CSc1ccc(/C=C2/C(C)=C(CC(=O)N3CCN(C)CC3)c3cc(F)ccc32)cc1`?
**A.** CC50 (MDA-MB-231): 11.5 µM; CC50 (PC-3): 13.4 µM; CC50 (HT-29): 4.29 µM

**Q.** Which results are given for `COc1cc(/C=C2/C(C)=C(CC(=O)N(C)CCN(C)C)c3cc(F)ccc32)cc(OC)c1OC`?
**A.** CC50 (MDA-MB-231): 10.8 µM; CC50 (PC-3): 11.4 µM; CC50 (HT-29): 4.68 µM

**Q.** How did the CC50 (MDA-MB-231) turn out when `CC1=C(CC(=O)N(C)CCN(C)C(=O)[C@@H](N)C(C)C)c2cc(F)ccc2/C1=C\c1ccc([S+](C)[O-])cc1` (some centres not stated) was run?
**A.** > 50 µM

**Q.** What about the CC50 (PC-3) of the same compound?
**A.** > 50 µM

**Q.** What about the CC50 (HT-29) of the same compound?
**A.** 30.2 µM

**Q.** How did the CC50 (MDA-MB-231) turn out when `CC1=C(CC(=O)NCc2ccco2)c2cc(F)ccc2/C1=C\c1nc2ccccc2s1` was run?
**A.** 6.7 µM

**Q.** And the CC50 (PC-3)?
**A.** 26.4 µM

**Q.** And the CC50 (HT-29)?
**A.** 5.48 µM

**Q.** Which CC50 (MDA-MB-231) does the source give for `CCN(CC)CCCNC(=O)CC1=C(C)/C(=C/c2ccc([S+](C)[O-])cc2)c2ccc(F)cc21` (configuration not stated) here?
**A.** > 50 µM

**Q.** What about the CC50 (PC-3) of the same compound?
**A.** > 50 µM

**Q.** What about the CC50 (HT-29) of the same compound?
**A.** 27.1 µM

**Q.** Which results are given for `CSc1ccc(/C=C2/C(C)=C(CC(=O)N(C)CCN(C)C(=O)[C@@H](N)C(C)C)c3cc(F)ccc32)cc1`?
**A.** CC50 (MDA-MB-231): 7.33 µM; CC50 (PC-3): 7.08 µM; CC50 (HT-29): 3.72 µM

**Q.** `CCNCCN(CC)C(=O)CC1=C(C)/C(=C/c2ccc(SC)cc2)c2ccc(F)cc21` was tested. Which CC50 (MDA-MB-231) did it give?
**A.** 6.65 µM

**Q.** What about the CC50 (PC-3) of the same compound?
**A.** 6.56 µM

**Q.** What about the CC50 (HT-29) of the same compound?
**A.** 2.54 µM

**Q.** `CCN(CC)CCNC(=O)CC1=C(C)/C(=C/c2nc3ccccc3s2)c2ccc(F)cc21` was tested. Which CC50 (MDA-MB-231) did it give?
**A.** 3.54 µM

**Q.** What about the CC50 (PC-3) of the same compound?
**A.** 4.48 µM

**Q.** And the CC50 (HT-29)?
**A.** 1.12 µM

**Q.** For `CSc1ccc(/C=C2/C(C)=C(CC(=O)NCCN3CCCC3)c3cc(F)ccc32)cc1`, which CC50 (MDA-MB-231) is on record?
**A.** 3.78 µM

**Q.** And the CC50 (PC-3)?
**A.** 5.27 µM

**Q.** And the CC50 (HT-29)?
**A.** 1.81 µM

**Q.** With `CSc1ccc(/C=C2/C(C)=C(CC(=O)N(C)CCN(C)S(=O)(=O)c3ccc4ccccc4c3)c3cc(F)ccc32)cc1` as the compound, how does the CC50 (MDA-MB-231) read?
**A.** > 50 µM

**Q.** What about the CC50 (PC-3) of the same compound?
**A.** > 50 µM

**Q.** What about the CC50 (HT-29) of the same compound?
**A.** 35.3 µM

**Q.** How did the CC50 (MDA-MB-231) turn out when `CC1=C(CC(=O)N(C)CCN(C)S(C)(=O)=O)c2cc(F)ccc2/C1=C\c1ccc([S+](C)[O-])cc1` (configuration not stated) was run?
**A.** 12.5 µM

**Q.** And the CC50 (PC-3)?
**A.** 42.6 µM

**Q.** What about the CC50 (HT-29) of the same compound?
**A.** 12.4 µM

**Q.** Which results are given for `CC1=C(CC(=O)NCCC(C)C)c2cc(F)ccc2/C1=C\c1ccc([S+](C)[O-])cc1` (configuration not stated)?
**A.** CC50 (MDA-MB-231): 27.7 µM; CC50 (PC-3): 20.2 µM; CC50 (HT-29): 17.7 µM

**Q.** How did the CC50 (MDA-MB-231) turn out when `CCN1CCC[C@H]1CNC(=O)CC1=C(C)/C(=C/c2nc3ccccc3s2)c2ccc(F)cc21` was run?
**A.** 5.58 µM

**Q.** What about the CC50 (PC-3) of the same compound?
**A.** 7.72 µM

**Q.** And the CC50 (HT-29)?
**A.** 1.66 µM

**Q.** What does the source list for `CC1=C(CC(=O)N2CCC[C@H]2CN2CCCC2)c2cc(F)ccc2/C1=C\c1ccc([S+](C)[O-])cc1` (some centres not stated)?
**A.** CC50 (MDA-MB-231): > 50 µM; CC50 (PC-3): > 50 µM; CC50 (HT-29): 20.2 µM

**Q.** For `CC1=C(CC(=O)N(C)CCN(C)S(=O)(=O)c2cccc3ccccc23)c2cc(F)ccc2/C1=C\c1ccc([S+](C)[O-])cc1` (configuration not stated), which CC50 (MDA-MB-231) is on record?
**A.** 29.1 µM

**Q.** And the CC50 (PC-3)?
**A.** 8.96 µM

**Q.** And the CC50 (HT-29)?
**A.** 3.99 µM

**Q.** Which CC50 (MDA-MB-231) does the source give for `COc1cc(/C=C2/C(C)=C(CC(=O)NCCC(C)C)c3cc(F)ccc32)cc(OC)c1OC` here?
**A.** 8.73 µM

**Q.** What about the CC50 (PC-3) of the same compound?
**A.** 8.2 µM

**Q.** And the CC50 (HT-29)?
**A.** 5.24 µM

**Q.** `CC1=C(CC(=O)NCc2ccco2)c2cc(F)ccc2/C1=C\c1ccc([S+](C)[O-])cc1` (configuration not stated) was tested. Which CC50 (MDA-MB-231) did it give?
**A.** 2.73 µM

**Q.** And the CC50 (PC-3)?
**A.** > 50 µM

**Q.** And the CC50 (HT-29)?
**A.** 1 µM

**Q.** How did the CC50 (MDA-MB-231) turn out when `CSc1ccc(/C=C2/C(C)=C(CC(=O)N(C)CCN(C)S(C)(=O)=O)c3cc(F)ccc32)cc1` was run?
**A.** 11.6 µM

**Q.** What about the CC50 (PC-3) of the same compound?
**A.** 15.5 µM

**Q.** And the CC50 (HT-29)?
**A.** 4.04 µM

**Q.** For `COc1cc(/C=C2/C(C)=C(CC(=O)N3CCC[C@H]3CN3CCCC3)c3cc(F)ccc32)cc(OC)c1OC`, which CC50 (MDA-MB-231) is on record?
**A.** 11.1 µM

**Q.** And the CC50 (PC-3)?
**A.** 12.3 µM

**Q.** What about the CC50 (HT-29) of the same compound?
**A.** 4.22 µM
